The source of these data is article PMC3528973 (Bioorganic & medicinal chemistry letters, 2011).

≈ marks a conversion by molar mass, not a printed value. Where two headings read alike, the source gives them in different places.

Data set [1] concerns BJeLR (expressing HRAS^G12V). The settings on record: cited from earlier work.
Data set [2] concerns BJeLR (expressing HRAS^G12V). The settings on record: for increase in activity compared to 2a: BJeLR.
Data set [3] has as its system BJeLR (expressing HRAS^G12V). Kind of data set: cells. The settings on record: read-out: IC50 BJeLR.
The subject of data set [4] is BJeH-LT (isogenic to BJeLR without HRAS^G12V). Kind of data set: Cell viability counterscreen in isogenic BJeH-LT cells. It counts as cell-based. Conditions: read-out: IC50 BJeH-LT. The method in brief:
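IC50 measured in BJeH-LT cells, the isogenic partner of BJeLR lacking mutant HRAS; each reported value is the mean of experiments run in triplicate.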

Data set [5] deals with DRD (expressing HRAS^G12V with alternative oncogenic constructs). Briefly: Cell viability in DRD cells. It is filed as cell-based.
Data set [6] is described as follows: Stability/reactivity toward glutathione. It counts as physicochemical.

A word on the IC50: it is the midpoint of a concentration-inhibition curve. Regarding `COC(=O)c1ccc(C2c3[nH]c4ccccc4c3C[C@@H](C(=O)OC)N2C(=O)CCl)cc1` (stereo partly shown) [RSL3], the “selectivity vs BJeH-LT” value in data set [1] (BJeLR vs BJeH-LT) is “approximately 8 fold”. Moreover, the IC50 in data set [1] (read-out: IC50 in BJeLR, BJeLR) is 100 nM.
On to `O=C(c1ccc([N+](=O)[O-])o1)N1CCN(C(c2ccccc2)c2ccccc2)CC1` [Compound 2m], for which the “activity in the cell assays (in words)” value in data set [2] is “inactive”. Further, the IC50 in data set [3] was over 20 µg/mL.
As to `Cc1onc(C(=O)NCc2ccc(F)cc2)c1[N+](=O)[O-]` [Compound 2o], the IC50 in data set [4] and in data set [3] was over 20 µg/mL each time. Moreover, the “activity in the cell assays (in words)” value in data set [2] is “inactive”.
`Cc1ccc(C(=O)N2CCN(C(c3ccccc3)c3ccccc3)CC2)c([N+](=O)[O-])c1` [Compound 2l]: the IC50 in data set [4] and in data set [3] was over 20 µg/mL each time. For the same compound, the “activity in the cell assays (in words)” value in data set [2] is “inactive”.
`COc1ccc(N(C(=O)CCl)C(C(=O)NCCc2ccccc2)c2nc(C)cs2)cc1Cl` (stereo not shown) [Compound 1k]: in data set [2], the “activity in the cell assays (in words)” value was “inactive”.
Regarding `Cc1onc(C(=O)N2CCN(Cc3ccccc3)CC2)c1[N+](=O)[O-]` [Compound 2r], the IC50 in data set [4] and in data set [3] was over 20 µg/mL throughout. In addition, the “activity in the cell assays (in words)” value in data set [2] is given as “eliminate activity”.
Regarding `Cc1onc(C(=O)N2CCN(C(c3ccncc3)c3ccncc3)CC2)c1[N+](=O)[O-]` [Compound 2v], the IC50 in data set [4] and in data set [3] was over 20 µg/mL throughout. For the same compound, the “activity in the cell assays (in words)” value in data set [2] is “inactive”.
`Cc1onc(C(=O)N2CCN(C(c3ccc(Cl)cc3)c3ccc(Cl)cc3)CC2)c1[N+](=O)[O-]` [Compound 2y]: the “selectivity for the DRD vs the BJeH cell line” value in data set [5] (DRD (HRAS^G12V) vs BJeH (non expressing HRAS^G12V)) is recorded as 6 fold. The “increase in activity compared to the hit compound 2a” value in data set [5] (DRD cell line) stood at 16 fold. In addition, the “increase in activity compared to 2a” value in data set [2] is reported as 14 fold.
One may read the solubility as the dissolved amount per volume that the medium holds. In the data set “Aqueous solubility”, `COc1ccc(N(C(=O)CCl)C(C(=O)NCS(=O)(=O)c2ccc(C)cc2)c2cccs2)cc1Cl` (stereo not shown) [Compound 1q] registered a solubility of 16 µM (≈ 8.66 µg/mL).
Compound `COc1ccc(N(C(=O)CCl)C(C(=O)NCCc2ccccc2)c2cccs2)cc1Cl` (stereo not shown) [Compound 1a] showed a GSH adduct observed in data set [6] (48 hours incubation in PBS/DMSO (1/2) at room temperature, GSH 5 mM) of 20%. The “time in which formation of the GSH adduct was observed” value in data set [6] (base (triethylamine) added) stood at 1 h. This compound came in with a solubility in the data set “Aqueous solubility” of under 1 µM.
For `Cc1onc(C(=O)N2CCN(C(c3ccc(F)cc3)c3ccc(F)cc3)CC2)c1[N+](=O)[O-]` [Compound 2w], the “increase in activity compared to 2a” value in data set [2] amounted to 5 fold.
For the compound `COc1ccccc1N1CCN(C(=O)c2noc(C)c2[N+](=O)[O-])CC1` [Compound 2q], the IC50 in data set [4] and in data set [3] was over 20 µg/mL throughout. For the same compound, the “activity in the cell assays (in words)” value in data set [2] was “inactive”.
Regarding `COc1ccc(N(C(=O)CCl)C(C(=O)NCn2nnc3ccccc32)c2cccs2)cc1Cl` (stereo not shown) [Compound 1r], the “aqueous solubility (in words)” value in “Aqueous solubility” (compared to 1a) was “did not improve solubility”.
With `Cn1ncc([N+](=O)[O-])c1C(=O)N1CCN(C(c2ccccc2)c2ccccc2)CC1` [Compound 2j], the IC50 in data set [4] and in data set [3] was over 20 µg/mL throughout.
Turning to `CCC(=O)N1CCN(C(=O)c2noc(C)c2[N+](=O)[O-])CC1` [Compound 2p], the IC50 in data set [4] and in data set [3] was over 20 µg/mL each time. The “activity in the cell assays (in words)” value in data set [2] was “inactive”.
Take `O=C(c1n[nH]cc1[N+](=O)[O-])N1CCN(C(c2ccccc2)c2ccccc2)CC1` [Compound 2h]: the IC50 in data set [4] and in data set [3] was over 20 µg/mL each time.
Turning to `Cn1cc([N+](=O)[O-])c(C(=O)N2CCN(C(c3ccccc3)c3ccccc3)CC2)n1` [Compound 2i], the IC50 in data set [4] and in data set [3] was over 20 µg/mL throughout.
`Cc1onc(C(=O)N2CCN(C(c3ccccn3)c3ccccn3)CC2)c1[N+](=O)[O-]` [Compound 2u]: the IC50 in data set [4] and in data set [3] was over 20 µg/mL throughout. The “activity in the cell assays (in words)” value in data set [2] is “inactive”.
For the compound `Cc1onc(C(=O)N2CCOCC2)c1[N+](=O)[O-]` [Compound 2n], the IC50 in data set [4] and in data set [3] was over 20 µg/mL in each case. In addition, in data set [2], the “activity in the cell assays (in words)” value was “inactive”.
As for `O=C(c1cc([N+](=O)[O-])ccn1)N1CCN(C(c2ccccc2)c2ccccc2)CC1` [Compound 2k], in data set [2], the “activity in the cell assays (in words)” value is on record as “weak inhibitor”.
With `Cc1onc(C(=O)NCCNC(c2ccccc2)c2ccccc2)c1[N+](=O)[O-]` [Compound 2t], the half-maximal inhibitory concentration (IC50) in data set [4] is over 20 µg/mL.
